Hits are enriched below; roughly 3.4% of the tested compounds scored in any of these assays.
zfTRPN1 agonist – activates the zebrafish TRPN1 channel | HEK293 zebrafish TRPN1-YFP, Fluo-8 calcium fluorescence; 100% = response to 87 µM carbachol | hit rate 0.18% among 220,000 | activation, % at 3 µM;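 active means activation above its plate's cutoff, the mean activation of test wells on that plate plus 3 SD, cut at about 19% in these data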
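Assay system: Zebrafish TRPN1-YFP in HEK293 cells | Incubation: Dye loading 1 h at 37 °C, then 30 min room temperature | Measured by: Kinetic Fluo-8 fluorescence, ex 470-495, em 515-575 nm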
TAAR1 antag – antagonists of human TAAR1; CHO RD-HGA16 TAAR1, Fluo-8 calcium fluorescence, antagonist; inhibition, % at 3 µM; hit rate 1.5% among 360,000;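 active means inhibition above a per-plate cutoff, the mean inhibition of test compounds on that plate plus 3 SD, cut at about 49% in these data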
Target sequence (Q96RJ0 whole entry, looked up): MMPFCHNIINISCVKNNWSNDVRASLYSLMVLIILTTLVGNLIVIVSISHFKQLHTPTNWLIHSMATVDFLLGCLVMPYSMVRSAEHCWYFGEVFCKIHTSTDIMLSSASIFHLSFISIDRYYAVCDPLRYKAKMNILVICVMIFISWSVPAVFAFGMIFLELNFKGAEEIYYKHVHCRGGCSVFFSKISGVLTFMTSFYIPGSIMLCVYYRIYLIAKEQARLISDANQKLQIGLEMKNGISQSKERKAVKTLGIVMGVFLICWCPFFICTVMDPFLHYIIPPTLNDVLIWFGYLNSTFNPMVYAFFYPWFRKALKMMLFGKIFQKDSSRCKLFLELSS
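System: CHO RD-HGA16 cells bearing hTAAR1. Reagent: EC80 β-phenethylamine stimulus. Schedule: seeding 17-24 h prior, 75-min 37 °C, 30-min RT dye loading. Signal: Fluo-8 intracellular calcium dye fluorescence, real-time kinetic reads. Read-out: % inhibition from peak post-agonist over basal fluorescence ratio. Benchmarks: vehicle wells and EC80 agonist wells. Replicates: n of 1.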
TAAR1 ag – human TAAR1 agonism | Q96RJ0 | CHO RD-HGA16 TAAR1, Fluo-8 calcium fluorescence; vehicle wells 0%, saturating PEA agonist 100% | activation, % at 3 µM | hit rate 0.99% among 360,000 | AID 624467;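 active means activation above the mean activation of all test compounds in the run plus 3 SD, cut at about 38% in these data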
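System: CHO RD-HGA16 cells carrying human TAAR1 plus Gα16; Incubation: 17-24 h seeding, 75 min 37 °C dye, 30 min RT; Measured by: Fluo-8 fluorescence, 5 s baseline then 140 s kinetic read; Control set: DMSO and PEA EC100; Replication: single well for each compound.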
GPR7 antag – human neuropeptides B/W receptor 1 antagonism; inhibition, % at 4.4 µM; hit rate 1.1% among 290,000; GPR7-expressing cells, fluorescence antagonist assay; P48145; in the data active means inhibition above about 16%, passing the limit was not always enough;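 further: cells stimulated with the agonist NPW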
Target sequence (P48145 whole entry, looked up): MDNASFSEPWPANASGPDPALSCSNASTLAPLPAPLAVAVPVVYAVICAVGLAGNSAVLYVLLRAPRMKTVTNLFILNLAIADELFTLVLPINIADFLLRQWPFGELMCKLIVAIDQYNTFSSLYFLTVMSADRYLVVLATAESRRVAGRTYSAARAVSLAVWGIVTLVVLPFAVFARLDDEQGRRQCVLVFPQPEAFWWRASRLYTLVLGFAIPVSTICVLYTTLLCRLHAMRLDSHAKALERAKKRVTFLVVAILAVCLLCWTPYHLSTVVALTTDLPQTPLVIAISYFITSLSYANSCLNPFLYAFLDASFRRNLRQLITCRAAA
LANA-H2A inh – blocks KSHV LANA binding to histone H2A/H2B. Q9QR71. inhibition, % (test concentration not listed). cell-free LANA-H2A/H2B peptide, fluorescence polarization. AID 2629. hit rate 0.6% among 320,000; in the data active means inhibition mostly above about 10%, no sharp cut-off; inactive means mostly below about 6.7%
TRPML3 agonist – agonists of human TRPML3 channel; activation, % at 3 µM; HEK293 TRPML3-YFP, Fluo-8 calcium fluorescence; 100% = the carbachol control signal; hit rate 0.29% among 220,000; Q8TDD5; AID 1448;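 active means activation above its plate's cutoff, the mean activation of the plate's test wells plus 3 SD, cut at about 12% in these data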
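Test system: HEK293 cells stably carrying human TRPML3-YFP; Doses: single dose, 3 µM final nominal compound, 0.3% DMSO final; Schedule: dye loading 1 h 37 °C then 30 min ambient, 125 s read; Technique: Fluo-8 calcium fluorescence; Benchmarks: high control carbachol 87 µM, low control DMSO.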
nonsel antag count – counter-screen for TAAR1 antagonists: nonselective antagonists | hit rate 77% among 2,400 | shares compounds with TAAR1 antag | inhibition, % at 3 µM | counterscreen cell line, calcium fluorescence, antagonist mode; in the data active means inhibition above about 22%;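 further: CHO-Ga16 host cells stimulated with ATP at an EC80 level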
TAAR1 ant conf – confirmation of human TAAR1 antagonists; inhibition, % at 3 µM; shares compounds with TAAR1 antag; AID 651785; TAAR1-expressing cells, fluorescence antagonist read-out; hit rate 40% among 2,400; in the data active means inhibition above about 49%;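 further: CHO-Ga16 host cells challenged with agonist PEA near its EC80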
Ga16 ag counter – nonselective Ga16 agonism, counter-screen. shares compounds with TAAR1 antag. Ga16-expressing cells, calcium fluorescence, agonist counterscreen. activation, % at 3 µM. hit rate 18% among 2,400; in the data active means activation above about 12%
TAAR1 ag count – activates human TAAR1 in antagonist counter-screen; hTAAR1 cell line, fluorescence activation, agonist mode; shares compounds with TAAR1 antag; hit rate 2% among 2,400; activation, % at 3 µM; AID 651955; in the data active means activation above about 37%;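 further: CHO cells stably expressing TAAR1 with calcium dye readout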
Each line names hits and unclear results; the compound was inactive in the other large screens (follow-up assays come after a bar, where shown).

N#Cc1c(NCCN)nc(NCc2ccccc2)c2c1CCN(Cc1ccccc1)C2	none (no result: TAAR1 antag, TAAR1 ag, LANA-H2A inh)
CCNC(=S)N/N=C/c1cccc(OCc2c(F)cccc2Cl)c1	TAAR1 antag 56.8 | nonsel antag count inactive | TAAR1 ant conf inactive | Ga16 ag counter inactive | TAAR1 ag count inactive
CC(C)(C)OC(=O)NCCCCCNC(=O)c1[nH]cnc1C(=O)Nc1ccccc1	TAAR1 antag 57.3 (no result: zfTRPN1 agonist, GPR7 antag, TRPML3 agonist) | nonsel antag count inactive | TAAR1 ant conf inactive | Ga16 ag counter inactive | TAAR1 ag count inactive
CS(=O)(=O)c1ncc(Cl)c(C(=O)Nc2ccc(N3CCOCC3)cc2)n1	none (no result: TAAR1 antag, TAAR1 ag)
CCc1nc2c(OCc3ccc4c(c3)OCO4)cccn2c1N(C=O)Cc1ccccc1	none (no result: zfTRPN1 agonist, GPR7 antag, LANA-H2A inh, TRPML3 agonist)
COc1cccc2[nH]c3c(N4CCc5ccccc5C4)ncnc3c12	none (no result: TAAR1 antag, TAAR1 ag)
CC1(c2ccccc2)NC(=O)N(CC(=O)Nc2cccc(/C=C/c3ccccn3)c2)C1=O (centres undefined)	TAAR1 antag 50 (no result: zfTRPN1 agonist, GPR7 antag, TRPML3 agonist) | nonsel antag count inactive | TAAR1 ant conf inactive | Ga16 ag counter inactive | TAAR1 ag count inactive
Cc1ccccc1Cn1cccc1/C=C1/C(=N)N2C=CSC2=NC1=O	TAAR1 antag 62 | nonsel antag count 32 | TAAR1 ant conf inactive | Ga16 ag counter inactive | TAAR1 ag count inactive
Cc1ccsc1C1C(C#N)=C(N)Oc2n[nH]c(C)c21 (centres undefined)	none
CCCCN1CC(COCc2ccccc2)Oc2cccc(NCc3cc(OC)c(OC)c(OC)c3)c2S1(=O)=O (centres undefined)	none (no result: zfTRPN1 agonist, GPR7 antag, LANA-H2A inh, TRPML3 agonist)
COc1cc(/C=C2\SC(=S)N(CCC(=O)Nc3cccc(O)c3)C2=O)cc(OC)c1OC	TAAR1 antag 88.0 (no result: zfTRPN1 agonist, TRPML3 agonist) | nonsel antag count 35.8 | TAAR1 ant conf 58.3 | Ga16 ag counter inactive | TAAR1 ag count inactive
CC(OC(=O)COc1ccc(Nc2ccccc2)cc1)C(=O)N(C)c1ccccc1 (centres undefined)	TAAR1 antag 73.0 (no result: zfTRPN1 agonist, GPR7 antag, TRPML3 agonist) | nonsel antag count 30.3 | TAAR1 ant conf inactive | Ga16 ag counter inactive | TAAR1 ag count inactive
Cc1ccc(NC(=O)COC(=O)c2ccc(C)c(S(=O)(=O)N3CCOCC3)c2)cc1	none (no result: zfTRPN1 agonist, GPR7 antag, LANA-H2A inh, TRPML3 agonist)
COc1ccc(N2C(=O)C(Cl)=C(Nc3ccccc3OC)C2=O)cc1	none
Cc1ccc(NC(=O)CN2C(=O)NC(C)(c3ccc4c(c3)OCO4)C2=O)cc1 (centres undefined)	none (no result: zfTRPN1 agonist, GPR7 antag, TRPML3 agonist)
O=C(NCc1ccccc1)[C@@H]1CCCN1C(=O)[C@H]1CCCN1C(=O)c1ccc(F)c(C(F)(F)F)c1	none (no result: zfTRPN1 agonist, GPR7 antag, LANA-H2A inh, TRPML3 agonist)
CCc1ccc(CN2CCC(n3nccc3NC(=O)c3ccc4c(c3)OCO4)CC2)cc1	none (no result: zfTRPN1 agonist, TRPML3 agonist)
COc1cccc(NC(=O)N(C)C[C@H]2OCc3ccccc3-c3c(n(C)c4ccccc34)C(=O)N([C@H](C)CO)C[C@H]2C)c1	none (no result: zfTRPN1 agonist, GPR7 antag, LANA-H2A inh, TRPML3 agonist)
COc1cccc(CN(C)C(=O)C(CCSC)NS(=O)(=O)c2ccc3c(c2)OCCO3)c1OC (centres undefined)	TAAR1 antag 75.0 (no result: zfTRPN1 agonist, GPR7 antag, TRPML3 agonist) | nonsel antag count 37.5 | TAAR1 ant conf 62.8 | Ga16 ag counter 11.7 | TAAR1 ag count inactive
CCOC(=O)C1=C(COC(=O)/C=C/c2cccc([N+](=O)[O-])c2)NC(=O)NC1C (centres undefined)	TAAR1 antag 58 (no result: zfTRPN1 agonist, GPR7 antag, TRPML3 agonist) | nonsel antag count inactive | TAAR1 ant conf 56 | Ga16 ag counter 15 | TAAR1 ag count inactive
O=C(O)c1ccc(COc2ccccc2C=C2C(=O)c3ccccc3C2=O)cc1	TAAR1 antag 74.6 | nonsel antag count 36.7 | TAAR1 ant conf 53.6 | Ga16 ag counter inactive | TAAR1 ag count inactive
CC(=O)Nc1ccc2[nH]c3ccccc3c2c1	none
CCc1ccccc1NC(=O)C1CC(c2ccc(OC)cc2)=NO1 (centres undefined)	TAAR1 antag 103 (no result: zfTRPN1 agonist, TRPML3 agonist) | nonsel antag count inactive | TAAR1 ant conf inactive | Ga16 ag counter inactive | TAAR1 ag count inactive
O=C(COC(=O)c1cccc(Cl)c1)Nc1cc(S(=O)(=O)N2CCOCC2)ccc1N1CCOCC1	none (no result: zfTRPN1 agonist, GPR7 antag, LANA-H2A inh, TRPML3 agonist)
CC(C)(Cc1ccc(O)cc1)NC(=O)CC(=O)N/N=C/c1ccc(Cl)cc1	TAAR1 antag 74.3 (no result: zfTRPN1 agonist, TRPML3 agonist) | nonsel antag count inactive | TAAR1 ant conf 79.6 | Ga16 ag counter inactive | TAAR1 ag count 43.0
COc1ccc2[nH]c(=O)c(CN(c3ccccc3)S(=O)(=O)c3ccccc3)cc2c1	TAAR1 antag 52 (no result: zfTRPN1 agonist, TRPML3 agonist) | nonsel antag count 26 | TAAR1 ant conf 52 | Ga16 ag counter inactive | TAAR1 ag count inactive
COc1cccc(OC)c1C(=O)Nc1cccc2c1CCCC2	none (no result: zfTRPN1 agonist, TRPML3 agonist)
CCCc1c(-c2ccc(Cl)cc2)ncn1Cc1ccccc1OC	none (no result: zfTRPN1 agonist, GPR7 antag, LANA-H2A inh, TRPML3 agonist)
O=C(CCC(=O)N1CCOCC1)NCCc1ccc(F)cc1	none (no result: zfTRPN1 agonist, TAAR1 antag, TAAR1 ag, GPR7 antag, TRPML3 agonist) | nonsel antag count inactive | Ga16 ag counter inactive
Cc1cc(NC(=O)c2ccc3c(c2)OCCO3)ccc1NC(=O)c1cc2ccccc2o1	TAAR1 antag 85.2 | nonsel antag count 38.4 | TAAR1 ant conf 72.6 | Ga16 ag counter inactive | TAAR1 ag count inactive
COc1ccc(/C=C2/SC(=S)N(CCC(=O)Nc3cccnc3)C2=O)cc1OC	none (no result: zfTRPN1 agonist, GPR7 antag, LANA-H2A inh, TRPML3 agonist)
